# Data: ChEMBL document CHEMBL3272198, “Preparation and in vitro antifungal activities of some quinolizidine derived hemiaminals and beta-tert-amino sulfides” (1976)
# Activity calls are given as the source filed them. No cut-off for these calls is given here.
# How the values were obtained:
# Assay type in all cases: functional
# Histoplasma capsulatum [1] = test: Antifungal activity against Histoplasma capsulatum Darling isolate 1106 at 100 ug/ml after 2 weeks (reference value: 25 mm); details: Darling isolate 1106, 336 h, read-out: DIZ
# Histoplasma capsulatum [2] = test: Antifungal activity against Histoplasma capsulatum Darling isolate 1106 at 1 ug/ml after 2 weeks (reference value: 25 mm); details: Darling isolate 1106, 336 h, read-out: DIZ
# Histoplasma capsulatum [3] = test: Antifungal activity against Histoplasma capsulatum Darling isolate 1106 at 100 ug/ml after 1 week (reference value: 14 mm)
# Histoplasma capsulatum [4] = test: Antifungal activity against Histoplasma capsulatum Darling isolate 1106 at 100 ug/ml after 3 weeks (reference value: 31 mm); details: Darling isolate 1106, 504 h, read-out: DIZ
# Blastomyces dermatitidis [5] = test: Antifungal activity against Blastomyces dermatitidis Gilchrist & Stokes isolate 1099 at 10 ug/ml after 3 weeks (reference value: 34 mm); details: Gilchrist & Stokes isolate 1099, 504 h, read-out: DIZ
# Procedure, shortened: (§1)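 Mycelial phase grown on Sabouraud dextrose agar at 25°C. Agar pH was set to 6 before the test solution was added and was 5.0-5.5 after. Test solutions contained HOAc and Me2SO, and solvent and blank controls were included. Each quadrant was center-inoculated with a 2 × 2 mm piece of a 2-week-old mycelial culture. Colony diameter was measured weekly for 3 weeks and reported as total increments (mm). Duplicates were run.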
# Histoplasma capsulatum [6] = test: Antifungal activity against Histoplasma capsulatum Darling isolate 1106 at 40 ug/ml after 3 weeks (reference value: 31 mm); details: Darling isolate 1106, 504 h, read-out: DIZ
# Blastomyces dermatitidis [7] = test: Antifungal activity against Blastomyces dermatitidis Gilchrist & Stokes isolate 1107 at 100 ug/ml after 2 weeks (reference value: 35 mm); details: Gilchrist & Stokes isolate 1107, 336 h, read-out: DIZ; procedure, shortened: as §1
# Histoplasma capsulatum [8] = test: Antifungal activity against Histoplasma capsulatum Darling isolate 1098 at 10 ug/ml after 2 weeks (reference value: 21 mm); details: Darling isolate 1098, 336 h, read-out: DIZ
# Histoplasma capsulatum [9] = test: Antifungal activity against Histoplasma capsulatum Darling isolate 1098 at 80 ug/ml after 1 week (reference value: 12 mm); details: Darling isolate 1098, 168 h, read-out: DIZ
# Blastomyces dermatitidis [10] = test: Antifungal activity against Blastomyces dermatitidis Gilchrist & Stokes isolate 1099 at 1 ug/ml after 2 weeks (reference value: 27 mm); details: Gilchrist & Stokes isolate 1099, 336 h, read-out: DIZ; procedure, shortened: as §1
# Histoplasma capsulatum [11] = test: Antifungal activity against Histoplasma capsulatum Darling isolate 1098 at 1 ug/ml after 1 week (reference value: 12 mm); details: Darling isolate 1098, 168 h, read-out: DIZ
# Histoplasma capsulatum [12] = test: Antifungal activity against Histoplasma capsulatum Darling isolate 1098 at 1 ug/ml after 3 weeks (reference value: 28 mm); details: Darling isolate 1098, 504 h, read-out: DIZ
# Blastomyces dermatitidis [13] = test: Antifungal activity against Blastomyces dermatitidis Gilchrist & Stokes isolate 1107 at 80 ug/ml after 3 weeks (reference value: 40 mm); details: Gilchrist & Stokes isolate 1107, 504 h, read-out: DIZ; procedure, shortened: as §1
# Histoplasma capsulatum [14] = test: Antifungal activity against Histoplasma capsulatum Darling isolate 1098 at 60 ug/ml after 1 week (reference value: 12 mm); details: Darling isolate 1098, 168 h, read-out: DIZ
# Blastomyces dermatitidis [15] = test: Antifungal activity against Blastomyces dermatitidis Gilchrist & Stokes isolate 1107 at 80 ug/ml after 2 weeks (reference value: 35 mm); details: Gilchrist & Stokes isolate 1107, 336 h, read-out: DIZ; procedure, shortened: as §1
# Histoplasma capsulatum [16] = test: Antifungal activity against Histoplasma capsulatum Darling isolate 1106 at 20 ug/ml after 2 weeks (reference value: 25 mm); details: Darling isolate 1106, 336 h, read-out: DIZ
# Blastomyces dermatitidis [17] = test: Antifungal activity against Blastomyces dermatitidis Gilchrist & Stokes isolate 1099 at 100 ug/ml after 2 weeks (reference value: 27 mm)
# Blastomyces dermatitidis [18] = test: Antifungal activity against Blastomyces dermatitidis Gilchrist & Stokes isolate 1107 at 80 ug/ml after 1 week (reference value: 20 mm)
# Histoplasma capsulatum [19] = test: Antifungal activity against Histoplasma capsulatum Darling isolate 1098 at 100 ug/ml after 2 weeks (reference value: 21 mm); details: Darling isolate 1098, 336 h, read-out: DIZ
# Blastomyces dermatitidis [20] = test: Antifungal activity against Blastomyces dermatitidis Gilchrist & Stokes isolate 1107 at 40 ug/ml after 2 weeks (reference value: 35 mm); details: Gilchrist & Stokes isolate 1107, 336 h, read-out: DIZ; procedure, shortened: as §1
# Histoplasma capsulatum [21] = test: Antifungal activity against Histoplasma capsulatum Darling isolate 1098 at 60 ug/ml after 3 weeks (reference value: 28 mm); details: Darling isolate 1098, 504 h, read-out: DIZ
# Histoplasma capsulatum [22] = test: Antifungal activity against Histoplasma capsulatum Darling isolate 1098 at 10 ug/ml after 3 weeks (reference value: 28 mm); details: Darling isolate 1098, 504 h, read-out: DIZ
# Histoplasma capsulatum [23] = test: Antifungal activity against Histoplasma capsulatum Darling isolate 1098 at 80 ug/ml after 3 weeks (reference value: 28 mm); details: Darling isolate 1098, 504 h, read-out: DIZ
# Histoplasma capsulatum [24] = test: Antifungal activity against Histoplasma capsulatum Darling isolate 1106 at 60 ug/ml after 3 weeks (reference value: 31 mm); details: Darling isolate 1106, 504 h, read-out: DIZ
# Blastomyces dermatitidis [25] = test: Antifungal activity against Blastomyces dermatitidis Gilchrist & Stokes isolate 1107 at 100 ug/ml after 1 week (reference value: 20 mm)
# Histoplasma capsulatum [26] = test: Antifungal activity against Histoplasma capsulatum Darling isolate 1098 at 20 ug/ml after 1 week (reference value: 12 mm); details: Darling isolate 1098, 168 h, read-out: DIZ
# Histoplasma capsulatum [27] = test: Antifungal activity against Histoplasma capsulatum Darling isolate 1106 at 40 ug/ml after 1 week (reference value: 14 mm); details: Darling isolate 1106, 168 h, read-out: DIZ
# Blastomyces dermatitidis [28] = test: Antifungal activity against Blastomyces dermatitidis Gilchrist & Stokes isolate 1107 at 10 ug/ml after 2 weeks (reference value: 35 mm); details: Gilchrist & Stokes isolate 1107, 336 h, read-out: DIZ; procedure, shortened: as §1
# Histoplasma capsulatum [29] = test: Antifungal activity against Histoplasma capsulatum Darling isolate 1098 at 40 ug/ml after 3 weeks (reference value: 28 mm); details: Darling isolate 1098, 504 h, read-out: DIZ
# Histoplasma capsulatum [30] = test: Antifungal activity against Histoplasma capsulatum Darling isolate 1106 at 60 ug/ml after 1 week (reference value: 14 mm); details: Darling isolate 1106, 168 h, read-out: DIZ
# Blastomyces dermatitidis [31] = test: Antifungal activity against Blastomyces dermatitidis Gilchrist & Stokes isolate 1099 at 40 ug/ml after 1 week (reference value: 14 mm)
smiles,measurement,setting,value
C[C@@H]1[C@H](O)[C@@H](C)/C=C/C=C/C=C/C=C/C=C/C=C/C=C/[C@H](O[C@@H]2O[C@H](C)[C@@H](O)[C@H](N)[C@@H]2O)C[C@@H]2O[C@](O)(C[C@@H](O)C[C@@H](O)[C@H](O)CC[C@@H](O)C[C@@H](O)CC(=O)O[C@H]1C)C[C@H](O)[C@H]2C(=O)O [AMPHOTERICIN B],zone of inhibition at 100 µg/mL,Histoplasma capsulatum [1],6 mm
same,zone of inhibition at 1 µg/mL,Histoplasma capsulatum [2],18 mm
same,Activity,Histoplasma capsulatum [3],inactive
same,zone of inhibition at 100 µg/mL,Histoplasma capsulatum [4],10 mm
same,zone of inhibition at 10 µg/mL,Blastomyces dermatitidis [5],11 mm
same,zone of inhibition at 40 µg/mL,Histoplasma capsulatum [6],13 mm
same,zone of inhibition at 100 µg/mL,Blastomyces dermatitidis [7],6 mm
same,zone of inhibition at 10 µg/mL,Histoplasma capsulatum [8],14 mm
same,zone of inhibition at 80 µg/mL,Histoplasma capsulatum [9],4 mm
same,zone of inhibition at 1 µg/mL,Blastomyces dermatitidis [10],10 mm
same,zone of inhibition at 1 µg/mL,Histoplasma capsulatum [11],9 mm
same,zone of inhibition at 1 µg/mL,Histoplasma capsulatum [12],28 mm
same,zone of inhibition at 80 µg/mL,Blastomyces dermatitidis [13],15 mm
same,zone of inhibition at 60 µg/mL,Histoplasma capsulatum [14],4 mm
same,zone of inhibition at 80 µg/mL,Blastomyces dermatitidis [15],10 mm
same,zone of inhibition at 20 µg/mL,Histoplasma capsulatum [16],7 mm
same,Activity,Blastomyces dermatitidis [17],Active
same,Activity,Blastomyces dermatitidis [18],inactive
same,zone of inhibition at 100 µg/mL,Histoplasma capsulatum [19],8 mm
same,zone of inhibition at 40 µg/mL,Blastomyces dermatitidis [20],14 mm
same,zone of inhibition at 60 µg/mL,Histoplasma capsulatum [21],13 mm
same,zone of inhibition at 10 µg/mL,Histoplasma capsulatum [22],19 mm
same,zone of inhibition at 80 µg/mL,Histoplasma capsulatum [23],14 mm
same,zone of inhibition at 60 µg/mL,Histoplasma capsulatum [24],13 mm
same,Activity,Blastomyces dermatitidis [25],Active
same,zone of inhibition at 20 µg/mL,Histoplasma capsulatum [26],8 mm
same,zone of inhibition at 40 µg/mL,Histoplasma capsulatum [27],6 mm
same,zone of inhibition at 10 µg/mL,Blastomyces dermatitidis [28],9 mm
same,zone of inhibition at 40 µg/mL,Histoplasma capsulatum [29],16 mm
same,zone of inhibition at 60 µg/mL,Histoplasma capsulatum [30],6 mm
same,Activity,Blastomyces dermatitidis [31],Active
